In ChEMBL document CHEMBL4680079, “Discovery of a Quinoline-4-carboxamide Derivative with a Novel Mechanism of Action, Multistage Antimalarial Activity, and Potent in Vivo Efficacy” (J Med Chem, 2016):
≈ marks a conversion by molar mass, not a printed value.

How the values were obtained:
[1] = test system: Plasmodium falciparum; test: Antiplasmodial activity against drug resistant Plasmodium falciparum W2 by [3H]hypoxanthine incorporation assay; format: functional, organism-based
Procedure, shortened: (§1)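 Strains (K1, W2, 7G8, TM90C2A, D6, V1/S resistant; NF54 sensitive) cultured by the Trager and Jensen method; EC50 determined in vitro from [3H]hypoxanthine incorporation.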

[2] = test system: Plasmodium falciparum; test: Antiplasmodial activity against drug resistant Plasmodium falciparum […] [3H]hypoxanthine incorporation assay; format: functional, organism-based; procedure, shortened: as §1
[3] = test system: Plasmodium yoelii; test: Antiplasmodial activity against Plasmodium yoelli liver stage forms; format: functional, organism-based
[4] = test system: Plasmodium falciparum; test: Antiplasmodial activity against late stage (IV/V) Plasmodium falciparum NF54 gametocytes transfected with GFP-LUC assessed as growth inhibition incubated for 72 hrs by mitotracker Red-CMXROS dye based fluorescence microscopic analysis; format: functional, organism-based; conditions: NF54, 72 h
Procedure, shortened: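 NF54 pfs16-LUC-GFP stage IV–V gametocytes (10% parasitaemia, 0.1% haematocrit) exposed to compound in 0.4% DMSO, three concentrations per log, for 72 h at 37°C under 5% CO2/5% O2/90% N2. MitoTracker Red CM-H2Xros then added for 16 h and viable gametocytes counted by imaging.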

[5] = test system: Plasmodium falciparum; test: Antiplasmodial activity against chloroquine-sensitive Plasmodium falciparum 3D7 infected in human red blood cells assessed as growth inhibition by SYBR Green fluorescence assay; format: functional, organism-based, RBC; conditions: 3D7, Erythrocyte
Procedure, shortened: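 P. falciparum 3D7 grown in 5% human red cells in RPMI 1640 (pH 7.3) with 0.5% Albumax II, hypoxanthine and gentamicin at 37°C under 1% O₂/3% CO₂. Growth measured by SYBR green fluorescence (ex 485/em 528 nm), with mefloquine as assay control. EC50 calculated.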

[6] = Intrinsic clearance in CD1 mouse liver microsomes at 0.5 uM in presence of NADPH incubated upto 30 mins by UPLC-MS/MS analysis; format: ADME, Microsome; conditions: 0.5 h
Procedure, shortened: (§2)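 Compound at 0.5 μM incubated with female CD1 mouse, male Sprague-Dawley rat or pooled human liver microsomes (0.5 mg/mL, 50 mM potassium phosphate, pH 7.4). Reaction started with excess NADPH. Samples taken at 0-30 min, quenched in acetonitrile, analysed by UPLC-MS/MS. Verapamil used as control, single time course.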

[7] = Kinetic aqueous solubility of the compound by laser nephelometry; format: physicochemical; conditions: read-out: Kinetic_solubility
Procedure, shortened: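 Kinetic solubility measured by laser nephelometry. DMSO serial dilutions diluted into water to give final 100–5 μg/mL at 1.0% DMSO. Read immediately, in triplicate aliquots.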

[8] = Permeability of the compound at 10 uM incubated for 5 hrs by UPLC-MS/MS analysis based PAMPA method; format: ADME; conditions: read-out: permeability
Procedure, shortened: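 PAMPA run on a lipid-oil-lipid tri-layer filter at pH 7.4. Compound at 10 μM in PBS (DMSO ≤5%) in donor wells, PBS in acceptor wells, kept 5 h at room temperature. Both compartments quantified by UPLC-MS/MS. Data accepted only when recovery exceeded 70%.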

[9] = Intrinsic clearance in Sprague-Dawley rat liver microsomes at 0.5 uM in presence of NADPH incubated upto 30 mins by UPLC-MS/MS analysis; format: ADME, Microsome; conditions: 0.5 h; procedure, shortened: as §2
[10] = Protein binding in CD1 mouse plasma measured after 5 hr by UPLC-MS/MS analysis based equilibrium dialysis method; format: ADME, cell-free; conditions: CD1, mouse, read-out: PPB (converted)
Procedure, shortened: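 Equilibrium dialysis of female CD1 mouse plasma spiked at 10 μg/mL (12-14 kDa membrane) against isotonic buffer for 5 h at ~37°C with shaking. Unbound fraction taken as the buffer/plasma peak-area ratio by UPLC-MS/MS. n=6 replicates, run in triplicate.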

[11] = target: Voltage-gated inwardly rectifying potassium channel KCNH2 (Homo sapiens, UniProt Q12809); test: Inhibition of human ERG by IonWorks patch-clamp electrophysiology method
Chain of Voltage-gated inwardly rectifying potassium channel KCNH2 (Q12809 whole entry): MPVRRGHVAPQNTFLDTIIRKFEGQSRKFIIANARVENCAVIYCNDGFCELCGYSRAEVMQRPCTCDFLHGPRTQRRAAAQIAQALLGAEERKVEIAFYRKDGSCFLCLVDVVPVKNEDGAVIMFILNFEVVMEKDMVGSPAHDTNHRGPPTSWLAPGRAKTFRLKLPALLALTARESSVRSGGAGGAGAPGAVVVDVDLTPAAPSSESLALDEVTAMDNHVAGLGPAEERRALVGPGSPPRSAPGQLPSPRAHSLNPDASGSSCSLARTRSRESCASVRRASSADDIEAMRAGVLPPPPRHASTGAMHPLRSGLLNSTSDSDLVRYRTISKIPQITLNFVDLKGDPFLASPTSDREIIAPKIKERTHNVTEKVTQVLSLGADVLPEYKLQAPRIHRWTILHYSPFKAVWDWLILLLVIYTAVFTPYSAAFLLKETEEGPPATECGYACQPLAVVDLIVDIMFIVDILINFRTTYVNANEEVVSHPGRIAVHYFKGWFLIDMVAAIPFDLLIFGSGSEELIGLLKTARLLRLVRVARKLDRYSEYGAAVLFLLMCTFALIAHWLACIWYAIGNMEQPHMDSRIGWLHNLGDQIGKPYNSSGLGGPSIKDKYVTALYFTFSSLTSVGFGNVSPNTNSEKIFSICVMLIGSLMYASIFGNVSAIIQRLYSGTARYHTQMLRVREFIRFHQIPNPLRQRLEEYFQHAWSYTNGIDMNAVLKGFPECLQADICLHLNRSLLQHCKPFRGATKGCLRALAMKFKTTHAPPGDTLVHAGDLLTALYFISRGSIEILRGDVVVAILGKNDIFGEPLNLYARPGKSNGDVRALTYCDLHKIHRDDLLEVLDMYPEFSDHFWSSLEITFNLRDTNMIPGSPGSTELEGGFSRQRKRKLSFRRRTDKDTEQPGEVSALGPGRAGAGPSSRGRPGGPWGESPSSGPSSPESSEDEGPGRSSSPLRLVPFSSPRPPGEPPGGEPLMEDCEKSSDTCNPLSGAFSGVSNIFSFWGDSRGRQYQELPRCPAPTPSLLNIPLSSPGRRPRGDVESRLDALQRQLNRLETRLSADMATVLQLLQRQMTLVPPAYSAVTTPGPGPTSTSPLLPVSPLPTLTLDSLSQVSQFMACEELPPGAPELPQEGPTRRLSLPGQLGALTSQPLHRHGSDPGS
Procedure, shortened: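 hERG K⁺ channel inhibition measured by IonWorks patch-clamp electrophysiology. Eight-point concentration-response curves made from 3-fold serial dilutions down from the maximum final assay concentration. Each curve generated on 2 occasions.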

[12] = Oral bioavailability in NMRI mouse at 10 mg/kg administered via gavage by UPLC-MS/MS analysis; format: ADME, organism-based; conditions: in vivo
Procedure, shortened: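 Female NMRI mice (n=3) dosed by oral gavage as a solution at 10 mg free base/kg (10 mL/kg; vehicle 5 or 10% DMSO, 40% PEG400). Blood levels measured by UPLC-MS/MS. Parameters derived from the blood concentration-time curve.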

[13] = test system: Plasmodium berghei; test: Antiplasmodial activity against Plasmodium berghei ANKA infected in NMRI mouse assessed as reduction in parasitemia at 10 mg/kg, po QD for 4 days; format: functional; set-up: scale not given: the % may be the effect or the level left; conditions: time 4 day
Procedure, shortened: (§3)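 Female NMRI mice (n=3 per group, randomized, not blinded) infected with GFP-transfected P. berghei ANKA. Oral dosing once daily for 4 days in 10% DMSO/40% PEG400/50% water or HPMC suspension vehicle. Parasitaemia measured by flow cytometry on blood collected 96 h after infection. Mice watched for toxicity over 4 h post-dose each day.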

[14] = test system: Plasmodium berghei; test: Antiplasmodial activity against Plasmodium berghei ANKA infected in NMRI mouse assessed as survival days at 10 mg/kg, po QD for 4 days; format: functional; conditions: time 4 day
[15] = Clearance in Sprague-Dawley rat blood at 1 mg/kg, iv administered as bolus dose by UPLC-MS/MS analysis; format: ADME, organism-based
Procedure, shortened: (§4)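 Male Sprague Dawley rats (n=3/route) received an iv bolus solution at 1 mg free base/kg (5 mL/kg; 5% DMSO in saline). Blood sampled from 5 min to 30 or 48 h post-dose, mixed with two volumes water, frozen, then analysed by UPLC-MS/MS. Parameters derived from the blood concentration-time curve.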

[16] = Volume of distribution at steady state in Sprague-Dawley rat at 1 mg/kg, iv administered as bolus dose by UPLC-MS/MS analysis; format: ADME, organism-based; conditions: in vivo, 1 mg/kg; procedure, shortened: as §4
[17] = test system: Plasmodium berghei; test: Antiplasmodial activity against GFP-transfected Plasmodium berghei ANKA infected in NMRI mouse assessed as reduction in parasitemia by measuring effective dose administered once daily oral dose for 4 days; format: functional; conditions: 96 h, time 4 day; procedure, shortened: as §3
[18] = test system: Plasmodium falciparum; test: Antiplasmodial activity against drug resistant Plasmodium falciparum D6 by [3H]hypoxanthine incorporation assay; format: functional, organism-based; procedure, shortened: as §1
[19] = test system: Plasmodium falciparum; test: Antiplasmodial activity against drug resistant Plasmodium falciparum V1/S by [3H]hypoxanthine incorporation assay; format: functional, organism-based; procedure, shortened: as §1
[20] = Blood clearance in NMRI mouse at 1 mg/kg, iv administered as bolus dose by UPLC-MS/MS analysis; format: ADME, organism-based
[21] = Volume of distribution at steady state in NMRI mouse at 1 mg/kg, iv administered as bolus dose by UPLC-MS/MS analysis; format: ADME, organism-based; conditions: in vivo
[22] = Cmax in NMRI mouse at 3 mg/kg, po administered as gavage by UPLC-MS/MS analysis; format: ADME, organism-based; set-up: route oral, dose 3 mg/kg; conditions: in vivo
[23] = AUC in NMRI mouse at 3 mg/kg, po administered as gavage by UPLC-MS/MS analysis; format: ADME, organism-based; set-up: dose 3 mg/kg; conditions: in vivo
[24] = Tmax in Sprague-Dawley rat at 5 mg/kg, po administered via gavage by UPLC-MS/MS analysis; format: ADME, organism-based; conditions: in vivo
Procedure, shortened: (§5)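 Male Sprague Dawley rats (n=3) gavaged with a solution at 5 mg free base/kg (10 mL/kg; 0.5% w/v HPMC, 0.4% v/v Tween 80, 0.5% v/v benzyl alcohol). Blood sampled at 5, 15, 30 min and 1, 2, 4, 6, 8, 24, 30, 48 h, diluted with two volumes water, analysed by UPLC-MS/MS.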

[25] = AUC in Sprague-Dawley rat at 5 mg/kg, po administered via gavage by UPLC-MS/MS analysis; format: ADME, organism-based; set-up: dose 5 mg/kg; conditions: in vivo; procedure, shortened: as §5

SMILES: O=C(NCCN1CCCC1)c1cc(-c2ccc(CN3CCOCC3)cc2)nc2ccc(F)cc12 [CABAMIQUINE]
- EC50 [1]: 0.4 nM
- EC50 [2]: 0.3 nM
- EC50 [3]: 1 nM
- EC50 [4]: 24 nM
- EC50 [5]: 1 nM
- CLH [6]: < 0.5 mL/min/g
- solubility kinetic [7]: 216 µM (≈ 99.9 µg/mL)
- Papp at 5 h, 10 µM [8]: 7.3 ×10⁻⁶ cm/s
- CLH [9]: <= 0.8 ml/min/g
- fraction unbound at 5 h [10]: 0.37
- IC50 [11]: 16000 nM
- bioavailability [12]: 74%
- Activity [13]: 99.9%
- Survival [14]: >30 days
- clearance [15]: 18 mL/min/kg
- Vdss [16]: 15 L/kg
- ED90 [17]: 0.1 mg/kg
- EC50 [18]: 0.4 nM
- EC50 [19]: 0.7 nM
- clearance [20]: 12 mL/min/kg
- Vdss [21]: 15 L/kg
- Cmax [22]: 90 ng/mL
- AUC [23]: 2990 ng·h/mL
- Tmax [24]: 4 h
- AUC [25]: 3340 ng·h/mL
